Assay results reported in ChEMBL document CHEMBL4673243, “Discovery of 9-Cyclopropylethynyl-2-((S)-1-[1,4]dioxan-2-ylmethoxy)-6,7-dihydropyrimido[6,1-a]isoquinolin-4-one (GLPG1205), a Unique GPR84 Negative Allosteric Modulator Undergoing Evaluation in a Phase II Clinical Trial” (J Med Chem, 2020).
In brackets after ≈: the same amount, converted by molar mass.

Key:
in vitro [1] = conditions: human, liver microsomes
in vitro [2] = conditions: rhesus monkey, liver microsomes
in vitro [3] = conditions: rat, liver microsomes
in vivo [4] = conditions: male, Sprague-Dawley, rat, po, 5 mg/kg
in vitro [5] = conditions: dog, liver microsomes
in vitro [6] = conditions: mouse, liver microsomes
[7] = molecular target: 3',5'-cyclic-AMP phosphodiesterase 4A (Homo sapiens, UniProt P27815); experiment: Inhibition of recombinant human PDE4A overexpressed in HEK293 cells assessed as reduction in cAMP hydrolysis by HTRF based immunoassay; format: cell-based
In short: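 Human PDE4A from lysate of HEK293 cells overexpressing the enzyme hydrolyses cAMP; remaining cAMP measured by HTRF competitive immunoassay (d2-labelled cAMP vs cryptate anti-cAMP antibody), signal inversely proportional to cAMP; IC50 determined.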

physchem = conditions: aqueous solution with 2% DMSO, pH 7.4
[8] = Plasma protein binding in mouse at 5 uM measured after 4 hrs by LC-MS/MS analysis
[9] = Plasma protein binding in human at 5 uM measured after 4 hrs by LC-MS/MS analysis
in vitro [10] = conditions: mouse, cryopreserved hepatocytes
[11] = Plasma protein binding in rat at 5 uM measured after 4 hrs by LC-MS/MS analysis
in vitro [12] = conditions: human, cryopreserved hepatocytes
[13] = Inhibition of embelin-induced migration of human neutrophils preincubated for 30 mins followed by embelin addition and measured after 1 hr by ATPlite luminescence assay; conditions: Neutrophil
in vivo [14] = conditions: male, Sprague-Dawley, rat, po, 5 mg/kg; remark: listed apart in the source
in vivo [15] = conditions: male, Sprague-Dawley, rat, po, 5 mg/kg; remark: listed apart in the source

Chain of 3',5'-cyclic-AMP phosphodiesterase 4A (P27815 whole entry): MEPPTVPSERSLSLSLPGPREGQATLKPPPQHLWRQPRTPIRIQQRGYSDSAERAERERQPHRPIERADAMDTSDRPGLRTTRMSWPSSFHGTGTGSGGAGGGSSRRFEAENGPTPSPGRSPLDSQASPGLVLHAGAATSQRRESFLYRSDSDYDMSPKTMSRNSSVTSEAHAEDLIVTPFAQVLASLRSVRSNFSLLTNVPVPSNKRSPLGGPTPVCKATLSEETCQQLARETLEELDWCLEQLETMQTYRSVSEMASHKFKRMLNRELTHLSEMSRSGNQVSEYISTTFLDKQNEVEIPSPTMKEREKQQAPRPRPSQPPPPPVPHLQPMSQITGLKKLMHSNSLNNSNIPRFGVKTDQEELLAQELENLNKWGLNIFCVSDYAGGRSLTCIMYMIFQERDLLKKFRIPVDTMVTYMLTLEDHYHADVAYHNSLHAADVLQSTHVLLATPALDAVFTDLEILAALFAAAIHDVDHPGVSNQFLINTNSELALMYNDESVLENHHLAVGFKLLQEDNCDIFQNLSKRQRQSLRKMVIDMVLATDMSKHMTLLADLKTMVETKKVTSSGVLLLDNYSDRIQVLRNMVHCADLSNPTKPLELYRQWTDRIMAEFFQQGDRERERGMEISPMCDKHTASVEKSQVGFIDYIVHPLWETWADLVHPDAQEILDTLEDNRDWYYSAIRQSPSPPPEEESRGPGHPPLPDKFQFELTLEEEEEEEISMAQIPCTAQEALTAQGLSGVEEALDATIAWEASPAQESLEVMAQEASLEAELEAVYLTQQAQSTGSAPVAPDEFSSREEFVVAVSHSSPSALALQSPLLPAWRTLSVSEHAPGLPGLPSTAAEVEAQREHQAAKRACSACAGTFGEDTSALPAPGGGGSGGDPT

CLint scaled at 0.5 h, 1 µM (in vitro [1]) [mL/min/kg]	CLint scaled at 0.5 h, 1 µM (in vitro [6]) [mL/min/kg]	IC50 ([7]; read-out: IC50) [µM]	solubility (physchem) [µg/mL]	Structure (SMILES)	other results
–	1970	> 10	–	COc1ccc2c(c1)-c1cc(OCc3ccccc3F)nc(=O)n1CC2	–
–	–	> 10	–	O=c1nc(OCc2ccccc2F)cc2n1CCc1ccccc1-2	–
–	670	0.372	26 (≈ 68 µM)	COc1cc2c(cc1OC)-c1cc(OCc3ccccc3F)nc(=O)n1CC2	–
–	1490	> 10	–	COc1ccc2c(c1)CCn1c-2cc(OCc2ccccc2F)nc1=O	–

The remaining lines, values behind:

Structure (SMILES)	CLint scaled at 0.5 h, 1 µM (in vitro [1]) [mL/min/kg]	CLint scaled at 0.5 h, 1 µM (in vitro [6]) [mL/min/kg]	IC50 ([7]; read-out: IC50) [µM]	solubility (physchem) [µg/mL]	other results
N#Cc1ccccc1-c1ccc2c(c1)CCn1c-2cc(OCC2COCCO2)nc1=O (stereo not drawn)	86.7	151	–	–	CLint scaled at 0.5 h, 1 µM (in vitro [2]): 193 mL/min/kg; CLint scaled at 0.5 h, 1 µM (in vitro [3]): 105 mL/min/kg; AUC(0-inf) at 24 h (in vivo [4]): 2640 ng·h/mL; CLint scaled at 0.5 h, 1 µM (in vitro [5]): 167 mL/min/kg
CCCCCCOc1cc2n(c(=O)n1)CCc1cc(OC)c(OC)cc1-2	–	–	–	3 (≈ 8.37 µM)	–
O=c1nc(OCC2COCCO2)cc2n1CCc1cc(CCc3ccccn3)ccc1-2 (stereo not drawn)	25	517	–	–	–
COc1ccc2c(c1)CCn1c-2cc(OCC2COCCO2)nc1=O (stereo not drawn)	< 15	173	–	–	fraction unbound at 4 h, 5 µM [8]: 0.389; fraction unbound at 4 h, 5 µM [9]: 0.223; CLint scaled at 1 µM (in vitro [10]): 262 mL/min/kg; CLint scaled at 0.5 h, 1 µM (in vitro [3]): < 23.3 mL/min/kg; fraction unbound at 4 h, 5 µM [11]: 0.285; CLint scaled at 1 µM (in vitro [12]): < 11.7 mL/min/kg
COc1ccc2c(c1)CCn1c-2cc(OCCOc2ccccc2)nc1=O	–	–	> 10	–	–
O=c1nc(OCC2COCCO2)cc2n1CCc1cc(C#CC3CC3)ccc1-2 (racemic)	36.7	162	–	–	IC50 [13]: 0.017 µM; IC50 ([7]; hek293): Not Active; Cmax at 1.7 h (in vivo [14]): 2420 ng/mL; CLint scaled at 0.5 h, 1 µM (in vitro [3]): 23.3 mL/min/kg; AUC(0-inf) at 24 h (in vivo [4]): 10200 ng·h/mL; Tmax (in vivo [15]): 1.7 h
COc1cc2c(cc1OC)-c1cc(OCCCc3ccccc3)nc(=O)n1CC2	–	–	–	3 (≈ 7.64 µM)	–
COc1cc2c(cc1OC)-c1cc(OCC3CCCO3)nc(=O)n1CC2 (stereo not drawn)	–	175	2.17	72 (≈ 201 µM)	–
